Assay outcomes deposited in PubChem BioAssay by several laboratories.
Hits are enriched below; roughly 1.8% of the tested compounds scored in any of these assays.
EBI2 block: EBI2 (human) antagonism | P32249 | EBI2 beta-arrestin recruitment, luminescence, 7a,25-OHC stimulated | inhibition, % at 5 µM | 0.81% of 360,000 active | AID 651636; in the data active = inhibition above about 38%;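 also: enzyme fragment complementation signal reports receptor beta-arrestin coupling in cells; 0% = agonist plus DMSO wells and 100% = wells without agonist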
APJ antag: APJ receptor antagonism. AID 2521. CHO-K1 APJ beta-arrestin complementation, luminescence. P35414. 0.32% of 330,000 active. inhibition, % at 20 µM;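 active = inhibition above about 40% at 20 µM, limit read from the data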;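 also: cells challenged with 10 nM apelin-13 agonist together with compound; plate controls were apelin-13 plus DMSO wells for no effect and DMSO wells lacking apelin-13 for full effect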
Target sequence (P35414 whole entry, looked up): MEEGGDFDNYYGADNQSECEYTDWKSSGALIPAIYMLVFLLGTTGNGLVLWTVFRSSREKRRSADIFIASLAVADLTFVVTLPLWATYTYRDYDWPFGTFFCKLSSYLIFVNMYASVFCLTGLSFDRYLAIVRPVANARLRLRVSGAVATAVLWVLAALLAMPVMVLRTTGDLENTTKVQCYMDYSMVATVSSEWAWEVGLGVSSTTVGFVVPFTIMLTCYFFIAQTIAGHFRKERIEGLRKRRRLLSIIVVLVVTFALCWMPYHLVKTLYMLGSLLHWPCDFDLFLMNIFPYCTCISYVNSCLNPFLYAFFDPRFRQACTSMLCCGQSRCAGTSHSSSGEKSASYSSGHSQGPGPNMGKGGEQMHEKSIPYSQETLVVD
CXCR6 inh: CXCR6 (human) receptor inhibition; AID 602244; CHO-K1 PathHunter CXCR6 beta-arrestin, luminescence; 0.36% of 360,000 active; O00574; inhibition, % at 20 µM; in the data active = inhibition above about 34%, passing the limit was not always enough;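 also: antagonist mode with CXCL16 agonist at 10 nM final; 0% = 10 nM CXCL16 with DMSO and 100% = unstimulated wells without agonist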
APJ ag: APJ receptor agonism; P35414; CHO-K1 APJ PathHunter beta-arrestin, luminescence; 0% DMSO wells, 100% apelin; activation, % at 20 µM; 0.11% of 330,000 active; AID 2520;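 active = activation more than six SD over the plate average, tested at 20 µM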;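 also: 0% = DMSO alone and 100% = apelin-13 at 10 nM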
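Test system: CHO-K1 APJ beta-arrestin complementation cell line. Amount: cell density 1000 per well. Controls: DMSO negative, 10 nM Apelin-13 positive. Signal: luminescent beta-gal fragment complementation, chemiluminescent substrate. Read-out basis: agonist-driven arrestin binding to APJ. Timing: compound stimulation 90 min at 25 °C, detection 60 min.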
CCR6 antag: antagonists of human CCR6 receptor. CHO-K1 CCR6 PathHunter beta-arrestin, luminescence, CCL20-stimulated. inhibition, % at 20 µM. 0.49% of 340,000 active. AID 493098;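 active = compounds whose inhibition of the agonist-driven luminescence signal at 20 µM reaches about 50%, limit read from the data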;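 also: cells stimulated with CCL20 at 14 nM final; plate controls were DMSO with CCL20 for no effect and DMSO without agonist for full effect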
Beta2AR agonist: human beta-2 adrenergic receptor agonism by FAP; P07550; 0.43% of 340,000 active; Am2.2-beta2AR cells, FAP receptor internalization, flow cytometry; response, % (concentration not given with the values); AID 504454;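 active = response above a set limit, near 3 SD of response in nonfluorescent compounds, cut at about 42% in these data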
EBI2 conf: EBI2 (human) antagonism, single concentration confirmation | EBI2 beta-arrestin luminescence, 7a,25-OHC antagonism | inhibition, % at 5 µM | shares compounds with EBI2 block | 29% of 2,400 active;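 active = inhibition of at least 50%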
EBI2 agonist: counter-screen for EBI2 antagonists: EBI2 agonist activity; activation, % at 5 µM; shares compounds with EBI2 block; EBI2-expressing cells, agonist mode, luminescence, 60 min; 0% vehicle, 100% 7α,25-dihydroxycholesterol control; 2,400 tested, under 10 active;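 active = activation of at least 50%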
bGal cs: inhibits E. coli beta-galactosidase, counter-screen for EBI2 antagonists. 1% of 2,400 active. inhibition, % at 5 µM. shares compounds with EBI2 block. purified beta-galactosidase, luminescent Galacton Star, 15 min;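 active = replicate-average signal at least 3 plate SD below neutral wells, shown as high inhibition, flagging enzyme-inhibiting false positives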;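 also: 0% = DMSO wells with enzyme and 100% = wells lacking enzyme; higher means stronger loss of beta-gal luminescence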
An asterisk follows results filed as active; . = no result shown.

SMILES	EBI2 block	APJ antag	CXCR6 inh	APJ ag	CCR6 antag	Beta2AR agonist	EBI2 conf	EBI2 agonist	bGal cs
FC(F)Oc1ccc(NC(=S)Nc2ccc3cn[nH]c3c2)cc1	53.2*	-24.2	2.6	0.2	-2.6	-5.5	47.4	0.2	-14.4
CCc1ccc(OCC(O)CN2CCC(CN3C(=O)c4cccc5cccc(c45)C3=O)CC2)cc1 (centres undefined)	60.0*	-14.5	-23.2	3.7	-4.2	0.2	24.5	0.3	1.6
Cc1cc(C)c2c(=O)[nH]c(SCC(=O)c3ccc(F)c(C)c3)nc2n1	-3.9	.	-9.5	.	0.9	-2.1	.	.	.
CCCCCCCCCCC[N+](C)(C)CC/C=C1/c2ccccc2Sc2ccc(Cl)cc21	-2.7	2.6	4.1	1.1	10.7	0.0	.	.	.
CCCCn1nnnc1C(c1ccccc1)N1CCN(C/C=C/c2ccccc2)CC1 (centres undefined)	46.2*	.	-3.2	.	.	.	22.3	-0.5	-10.7
Cc1ccc(N2CCN(C(=O)c3cc(-c4ccc(F)cc4)[nH]c3C)CC2C)cc1 (centres undefined)	53.0*	-22.5	7.8	-1.5	-15.8	-7.8	32.9	1.4	6.5
COc1ccc(CNC(=O)C2CCN(S(=O)(=O)c3cccc(C(F)(F)F)c3)CC2)cc1	54.2*	5.0	-5.9	1.2	10.3	0.9	38.2	0.3	-15.9
CC1=C(C(=O)O)N2C(=O)C(NC(=O)c3ccc(F)cc3)C2SC1 (centres undefined)	-9.3	-0.7	3.6	-0.4	-6.3	-8.1	.	.	.
COc1cc(S(=O)(=O)N2CCCCC2)ccc1NC(=O)c1ccccc1Cl	6.2	8.8	1.5	0.7	22.8	0.3	.	.	.
O=C(CCCn1c(=O)[nH]c2ccsc2c1=O)N1CCN(Cc2ccc3c(c2)OCO3)CC1	-5.4	-9.5	-5.9	1.8	-8.0	-21.3	.	.	.
CC(C)(C)c1ccc(-c2cn(-c3ccc(Br)cc3)c3[n+]2CCCS3)cc1	-3.6	.	-2.2	.	12.3	12.5	.	.	.
COc1cc2nc(N3CCN(C(=O)c4ccco4)CC3)nc(N)c2cc1OC	5.4	12.0	1.8	5.1	9.8	5.3	.	.	.
O=C1C=C(c2cc(C(F)(F)F)cc(C(F)(F)F)c2)C[C@@H](c2ccc(Cl)cc2)C1	59.9*	11.4	6.1	-0.6	5.1	7.0	36.6	-1.1	-14.5
Cc1nc2c(-c3ccccc3)c(C)[nH]n2c(=O)c1Cc1ccccc1	1.1	12.3	1.3	-2.5	19.4	-4.9	.	.	.
COc1cccc(NC(=O)NCc2ccccn2)c1	-4.2	15.1	0.1	-5.1	-6.0	7.2	.	.	.
COc1ccc(C2=CC(=O)C[C@H](c3ccc(Cl)cc3)C2)cc1	49.8*	16.6	-2.9	0.0	19.6	-12.4	58.8*	-2.1	-4.3
COc1ccc(OCCN2CCC(C(=O)NC(c3ccc(Cl)cc3)c3ncccc3C)CC2)cc1 (centres undefined)	55.0*	.	6.1	.	.	.	16.9	-1.8	-14.0
COc1ccc(C2=CC(=O)CC(c3ccc(OC)cc3)C2)cc1 (centres undefined)	51.5*	11.5	-1.1	-4.2	23.7	-3.6	29.5	-1.9	-12.6
O=S(=O)(c1ccc(Br)cc1Cl)N1CCN(CCO)CC1	-15.1	-7.0	2.9	-1.3	9.8	-6.5	.	.	.
O=C(CSc1ccc(Cl)cc1)N1CCN(c2ncc(C(F)(F)F)cc2Cl)CC1	83.9*	-7.2	-3.1	-3.7	21.5	-14.2	70.1*	-0.4	-14.6
COc1ccc(-c2cn(Cc3ccc(C(=O)NCc4ccc(C)cc4)cc3)c(C(C)N)n2)cc1 (centres undefined)	54.5*	9.2	8.5	-1.8	-9.5	12.0	5.3	1.2	-2.2
Nc1ccn(CC(=O)NCCNc2ccc([N+](=O)[O-])cn2)c(=O)n1	-15.1	12.7	-1.0	-0.7	6.4	-8.6	.	.	.
Cn1c(=NC(=O)C2CCN(S(=O)(=O)c3cccs3)CC2)sc2ccccc21	56.7*	4.8	6.2	0.3	6.8	-0.1	26.4	-0.7	-14.8
